One test deals with A549. Description: Antiproliferative activity against human A549 cells assessed as reduction in cell viability incubated for 72 hrs by MTT assay. Type of test: functional, cell-based. The settings on record: A549, 72 h. In short, it runs like this:
(§1)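 Cells (ATCC) grown in DMEM with 10 FBS, penicillin/streptomycin, 2 mM glutamine, 37 °C, 5 CO2. 5000 cells/well seeded; after 24 h, freshly prepared dilutions at five concentrations (0.01–100 μM) added for 72 h. MTT read-out; absorbance converted to percentage growth by NIH formulas. Two experiments in quadruplicate; IC50 by linear regression.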

Another test relates to CFPAC-1. Description: Antiproliferative activity against human CFPAC-1 cells assessed as reduction in cell viability incubated for 72 hrs by MTT assay. The settings on record: Homo sapiens, CFPAC-1, 72 h; read-out: IC50. Type of test: functional, cell-based. In short, it runs like this: as §1
A general note: Tetrazolium assays rely on reduction of a dye to a coloured formazan, in cell work by metabolically active cells.

Another test concerns HCT-116. The test can be described thus: Antiproliferative activity against human HCT116cells assessed as reduction in cell viability incubated for 72 hrs by MTT assay. The class given is functional, cell-based. To be noted: HCT-116, 72 h. In short, it runs like this: as §1
The next test relates to HeLa. The test can be described thus: Antiproliferative activity against human HeLa cells assessed as reduction in cell viability incubated for 72 hrs by MTT assay. Type of test: functional, cell-based. A digest of the protocol: as §1
The subject of a further test is HepG2. The test can be described thus: Antiproliferative activity against human HepG2 cells assessed as reduction in cell viability incubated for 72 hrs by MTT assay. The class given is functional, cell-based. The settings on record: HepG2, 72 h. In short, it runs like this: as §1
A further test relates to MCF7. The test can be described thus: Antiproliferative activity against human MCF7 cells assessed as reduction in cell viability incubated for 72 hrs by MTT assay. The settings on record: MCF7, 72 h. Type of test: functional, cell-based. In short, it runs like this:
as §1

For the next test, the system named is SW-620. Description: Antiproliferative activity against human SW620 cells assessed as reduction in cell viability incubated for 72 hrs by MTT assay. The class given is functional, cell-based. The settings on record: SW-620, 72 h. A digest of the protocol:
as §1

For the next test, the system named is HFF. The test can be described thus: Cytotoxicity against human HFF cells assessed as reduction in cell viability incubated for 72 hrs by MTT assay. The class given is cell-based. A digest of the protocol:
as §1

The structures appear in SMILES notation.

We go through 18 molecules from ChEMBL document CHEMBL4406859, “Antitumor and antiviral activities of 4-substituted 1,2,3-triazolyl-2,3-dibenzyl-L-ascorbic acid derivatives” (Eur J Med Chem, 2019).

As to `O=C1O/C(=C\Cn2cc(C3CC3)nn2)C(OCc2ccccc2)=C1OCc1ccccc1`, the IC50 was above 100 µM in the test with A549; 97.1 µM in the test with CFPAC-1; 32.4 µM in the test on HCT-116; 76.8 µM in the test with HeLa; 53.1 µM with HepG2; 9.27 µM in the test with MCF7. The IC50 came out at 29.5 µM in the test with SW-620 and 17 µM in the test on HFF.
`O=C1O[C@H]([C@@H](O)Cn2cc(CCO)nn2)C(OCc2ccccc2)=C1OCc1ccccc1`: the half-inhibitory concentration (IC50) with A549 is above 100 µM; in the test on CFPAC-1, above 100 µM; in the test on HCT-116, 72.7 µM; in the test with HeLa it was 68.8 µM; in the test with HepG2, 68.1 µM; in the test with MCF7, 63.4 µM. The figures for the IC50 in the test on SW-620 and in the test on HFF were above 100 µM and 58.5 µM, respectively.
As for `O=C1O/C(=C\Cn2cc(CCCCl)nn2)C(OCc2ccccc2)=C1OCc1ccccc1`, the IC50 was above 100 µM with CFPAC-1; 66.8 µM in the test on HCT-116; 66.8 µM with HeLa; 81.1 µM in the test on HepG2; 23.6 µM in the test on MCF7; 21.6 µM in the test with SW-620. Also, in the test on HFF, the IC50 amounted to 94.1 µM.
As for `O=C1O[C@H]([C@@H](O)Cn2cc(-c3cccc(O)c3)nn2)C(OCc2ccccc2)=C1OCc1ccccc1`, the half-maximal inhibitory concentration (IC50) was 59.9 µM in the test with A549; 54.1 µM in the test with CFPAC-1; 42.9 µM in the test on HCT-116; 62.7 µM in the test on HepG2; 51.8 µM in the test on MCF7; above 100 µM in the test on SW-620. For the same molecule, the IC50 in the test with HFF was determined as 39 µM.
Turning to `O=C1O[C@H]([C@@H](O)Cn2cc(-c3cc(C(F)(F)F)cc(C(F)(F)F)c3)nn2)C(OCc2ccccc2)=C1OCc1ccccc1`, the IC50 came to 28.9 µM with A549; 66.5 µM in the test with CFPAC-1; 57.2 µM in the test with HCT-116; 35.5 µM with HeLa; 33.8 µM in the test with HepG2; 45.9 µM in the test on MCF7. Besides, the IC50 stood at 49.2 µM in the test with SW-620 and 80.7 µM in the test with HFF.
For `Cc1ccc(S(=O)(=O)NCc2cn(C[C@H](O)[C@H]3OC(=O)C(OCc4ccccc4)=C3OCc3ccccc3)nn2)cc1`, the IC50 was found to be 16.8 µM in the test with A549; 68 µM in the test on CFPAC-1; 13.1 µM with HCT-116; 14.4 µM in the test with HeLa; 24.9 µM with HepG2; 6.4 µM with MCF7. In addition, the IC50 amounted to 45.8 µM in the test on SW-620 and 0.05 µM in the test on HFF.
For `O=C1O/C(=C\Cn2cc(-c3cc(C(F)(F)F)cc(C(F)(F)F)c3)nn2)C(OCc2ccccc2)=C1OCc1ccccc1`, the 50% inhibitory concentration (IC50) with A549, in the test on CFPAC-1, in the test on HCT-116, in the test on HeLa, with HepG2 and in the test on MCF7 was above 100 µM in each case. Moreover, the IC50 in the test on SW-620 and with HFF was above 100 µM throughout.
In the case of `O=C1O[C@H]([C@@H](O)CO)C(O)=C1O` [ASCORBIC ACID], the IC50 in the test on A549, with CFPAC-1, with HCT-116, in the test on HeLa, with HepG2 and in the test with MCF7 was above 100 µM throughout. Further, the IC50 with SW-620 and in the test with HFF was above 100 µM in each case.
On to `O=C1O[C@H]([C@@H](O)Cn2cc(-c3cc(F)cc(F)c3)nn2)C(OCc2ccccc2)=C1OCc1ccccc1`, for which the IC50 came to 41.2 µM with A549; 62.4 µM in the test with CFPAC-1; 48.2 µM in the test on HCT-116; 40.8 µM in the test on HeLa; 11.6 µM in the test with HepG2; 27.7 µM in the test with MCF7. The IC50 in the test on SW-620 and in the test on HFF was above 100 µM in each case.
As to `CCCCCc1ccc(-c2cn(C[C@H](O)[C@H]3OC(=O)C(OCc4ccccc4)=C3OCc3ccccc3)nn2)cc1`, the IC50 in the test on A549 is 6.22 µM; in the test on CFPAC-1 it was 9.89 µM; in the test on HCT-116, 13.8 µM; in the test on HeLa, 8.39 µM; with HepG2 it was 7.46 µM; in the test with MCF7, 9.01 µM. Moreover, the IC50 in the test with SW-620 is 12.2 µM; in the test with HFF, above 100 µM.
On to `O=C1O[C@H]([C@@H](O)Cn2cc(-c3ccc(Br)cc3)nn2)C(OCc2ccccc2)=C1OCc1ccccc1`, for which the IC50 with A549 was 0.75 µM; in the test with CFPAC-1, 5.83 µM; with HCT-116, 9.42 µM; in the test with HeLa it was 3.91 µM; in the test on MCF7 it was 5.62 µM; with SW-620 it was 3.76 µM. The IC50 in the test on HFF came to 5.1 µM.
Regarding `CC(C)(C)OC(=O)N1CCN(C(=S)SCc2cn(C[C@H](O)[C@H]3OC(=O)C(OCc4ccccc4)=C3OCc3ccccc3)nn2)CC1`, the half-maximal inhibitory concentration (IC50) in the test with A549, with CFPAC-1, with HCT-116, with HeLa, with HepG2 and in the test on MCF7 was above 100 µM in each case. The IC50 in the test on SW-620 was above 100 µM; in the test on HFF it was 0.06 µM.
Turning to `O=C1O[C@H]([C@@H](O)Cn2cc(CNS(=O)(=O)c3ccc(F)cc3)nn2)C(OCc2ccccc2)=C1OCc1ccccc1`, the IC50 stood at 22.5 µM in the test with A549; 34.7 µM in the test on CFPAC-1; 22.9 µM in the test on HCT-116; 25 µM in the test on HeLa; 18.3 µM in the test with HepG2; 26.8 µM in the test with MCF7. The IC50 in the test on SW-620 is 41.1 µM; in the test with HFF, 0.03 µM.
Turning to `COc1ccccc1-c1cn(C[C@H](O)[C@H]2OC(=O)C(OCc3ccccc3)=C2OCc2ccccc2)nn1`, the IC50 in the test on A549, in the test with CFPAC-1, in the test with HCT-116, in the test on HeLa, with HepG2 and in the test with MCF7 was above 100 µM each time. The figures for the IC50 in the test with SW-620 and in the test on HFF were above 100 µM and 0.05 µM, respectively.
Regarding `CCCCCCCCCCc1cn(C/C=C2\OC(=O)C(OCc3ccccc3)=C2OCc2ccccc2)nn1`, the IC50 with A549 is above 100 µM; with CFPAC-1 it was above 100 µM; in the test with HCT-116, 98.8 µM; with HeLa, above 100 µM; in the test with HepG2, above 100 µM; in the test with MCF7, 72 µM. For the same molecule, the IC50 is 91.7 µM in the test with SW-620 and above 100 µM with HFF.
As for `Cc1ccc(-c2cn(C[C@H](O)[C@H]3OC(=O)C(OCc4ccccc4)=C3OCc3ccccc3)nn2)cc1`, the IC50 was 8.69 µM in the test with A549; above 100 µM in the test with CFPAC-1; above 100 µM in the test on HCT-116; 25.5 µM in the test with HeLa; 8.77 µM in the test with HepG2; above 100 µM in the test with MCF7. Besides, the half-maximal inhibitory concentration (IC50) with SW-620 and in the test on HFF was above 100 µM each time.
With `CCCCCc1ccc(-c2cn(C/C=C3\OC(=O)C(OCc4ccccc4)=C3OCc3ccccc3)nn2)cc1`, the IC50 with A549, in the test with CFPAC-1, in the test with HCT-116, in the test with HeLa, with HepG2 and with MCF7 was above 100 µM each time. The IC50 in the test on SW-620 and with HFF was above 100 µM each time.
Turning to `O=C1O[C@H]([C@@H](O)Cn2cc(CNS(=O)(=O)c3ccc(Cl)cc3)nn2)C(OCc2ccccc2)=C1OCc1ccccc1`, the IC50 in the test with A549 was 2.87 µM; with CFPAC-1 it was 38.9 µM; in the test on HCT-116, 8.38 µM; with HeLa, 13.6 µM; in the test on HepG2, 7.51 µM; in the test on MCF7, 4.17 µM. The IC50 worked out at 18 µM in the test on SW-620 and 0.02 µM with HFF.

As usually defined, the IC50 is the concentration that inhibits the measured activity by half.
